In ChEMBL document CHEMBL4834395, “Azole-Based Indoleamine 2,3-Dioxygenase 1 (IDO1) Inhibitors” (J Med Chem, 2021):
Activity calls are given as the source filed them. No cut-off for these calls is given here.

What was measured:
[1] = molecular target: T1, Indoleamine 2,3-dioxygenase 1 (Homo sapiens, UniProt P14902); experiment: Inhibition of recombinant human IDO1 expressed in Escherichia coli Rosetta (DE3) cells assessed as reduction in kynurenine production using L-tryptophan as substrate incubated for 20 mins by HPLC analysis
Target sequence in this assay (P14902 whole entry): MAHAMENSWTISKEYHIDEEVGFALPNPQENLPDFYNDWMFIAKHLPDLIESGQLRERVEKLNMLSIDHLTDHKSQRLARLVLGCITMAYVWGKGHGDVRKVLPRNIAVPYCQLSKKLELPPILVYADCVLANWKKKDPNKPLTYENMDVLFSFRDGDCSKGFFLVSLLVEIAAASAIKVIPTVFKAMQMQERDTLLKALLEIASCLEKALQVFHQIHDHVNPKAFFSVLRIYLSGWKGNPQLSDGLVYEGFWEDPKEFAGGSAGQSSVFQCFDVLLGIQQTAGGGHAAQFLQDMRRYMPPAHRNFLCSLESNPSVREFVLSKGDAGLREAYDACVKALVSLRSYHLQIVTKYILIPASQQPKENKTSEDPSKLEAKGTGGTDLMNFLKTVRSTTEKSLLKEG

HEK-293T = experiment: Cytotoxicity against human HEK293T cells assessed as reduction in cell viability at 200 uM after 7 hrs by DAPI staining based assay
In short: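 HEK 293T cells transiently transfected with hIDO1 (plus GFP plasmid), treated at 200 μM test compound with 2% final DMSO for 7 h at 37 °C; DMSO as negative control. Cells then washed in PBS, resuspended in PBS with 1 μg/mL DAPI and analysed immediately by flow cytometry to detect apoptotic cells.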

[2] = molecular target: T1, Indoleamine 2,3-dioxygenase 1; experiment: Inhibition of recombinant human IDO1 expressed in Escherichia coli Rosetta (DE3) cells assessed as reduction in kynurenine production using L-tryptophan as substrate at pH 7.4 incubated for 20 mins by HPLC analysis
Target sequence in this assay (P14902 whole entry): as above

[3] = molecular target: T1, Indoleamine 2,3-dioxygenase 1; experiment: Inhibition of human IDO1 expressed in HEK293T cells assessed as reduction in kynurenine production using L-tryptophan as substrate incubated for 7 hrs by HPLC analysis; assay type: cell-based
Target sequence in this assay (P14902 whole entry): as above

[4] = molecular target: T1, Indoleamine 2,3-dioxygenase 1; experiment: Inhibition of human IDO1 expressed in HEK293T cells assessed as reduction in kynurenine production at 200 uM using L-tryptophan as substrate incubated for 7 hrs by HPLC analysis; assay type: cell-based
In short: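 HEK 293T cells transiently transfected with full-length hIDO1 in pcDNA6/myc-His (with GFP plasmid to check efficiency); 16–18 h later replated in phenol-red-free DMEM with 10% FBS, 1 mM pyruvate, and added 500 μM L-trp. Compound at 200 μM, 2% final DMSO, 7 h at 37 °C; stopped with TCA (4% final). Kynurenine read by p-DMAB absorbance at 480 nm or by HPLC.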
Target sequence in this assay (P14902 whole entry, looked up): as the sequence (P14902 whole entry) above

| IC50 [1] [µM] | IC50 [2] [µM] | IC50 [3] [µM] | inhibition [4] | SMILES | Activity (HEK-293T) |
| --- | --- | --- | --- | --- | --- |
| 33 |  |  |  | Nc1ccccc1-c1c[nH]nn1 | 30% |
| 17 |  |  |  | Cn1cncc1-c1cc(Cl)ccc1O | Non-Toxic |
| 1200 |  |  |  | Cn1cncc1-c1cc(Cl)ccc1N | Non-Toxic |
|  |  |  |  | c1ccc(-c2nnn[nH]2)cc1 | Non-Toxic |
| 88 |  |  |  | Nc1ccc(Cl)cc1-n1ccnc1 | Non-Toxic |
| 1700 |  |  |  | Cn1cncc1-c1ccccc1N | Non-Toxic |
| 16 |  |  |  | Oc1ccccc1-n1ccnc1 | Non-Toxic |
| 2.3 |  |  |  | Oc1ccccc1-c1c[nH]nn1 | Non-Toxic |
| 12.1 |  |  |  | Nc1ccc(Cl)cc1-c1cnc[nH]1 | Non-Toxic |
| 0.6 |  |  |  | Oc1ccc(Cl)cc1-c1nnc[nH]1 | Non-Toxic |
|  |  |  |  | Oc1ccc(Cl)cc1-c1c[nH]nn1 | Non-Toxic |
| 0.35 |  |  |  | Clc1cccc(-c2c[nH]nn2)c1 | Non-Toxic |
|  |  |  |  | c1ccc(-c2c[nH]cn2)cc1 | Non-Toxic |
| 100 |  |  |  | Clc1cccc(-c2nnn[nH]2)c1 | Non-Toxic |
| 31 |  |  |  | Clc1cccc(-c2nnc[nH]2)c1 | Non-Toxic |
|  | 580 |  |  | c1ccc(-c2nc[nH]n2)cc1 | Non-Toxic |
|  |  |  |  | Cn1cncc1-c1ccccc1 | Non-Toxic |
| 16 |  |  |  | Oc1ccc(Cl)cc1-c1nnn[nH]1 | Non-Toxic |
| 1.5 |  |  |  | Nc1ccc(Cl)cc1-c1cnn[nH]1 | 30% |

| IC50 [1] [µM] | IC50 [2] [µM] | IC50 [3] [µM] | inhibition [4] | SMILES | Activity (HEK-293T) |
| --- | --- | --- | --- | --- | --- |
| 18 |  |  |  | Nc1ccccc1-c1cnc[nH]1 | Non-Toxic |
| 1300 |  |  |  | Nc1ccccc1-n1ccnc1 | Non-Toxic |
| 12.9 |  |  |  | Cn1cncc1-c1cccc(Cl)c1 | Non-Toxic |
|  |  |  |  | Oc1ccc(Cl)cc1-c1cnc[nH]1 | Non-Toxic |
| 31 |  |  |  | Oc1ccccc1-c1nnc[nH]1 | Non-Toxic |
| 2 |  |  |  | Nc1ccccc1-c1nnc[nH]1 | Non-Toxic |
| 0.035 |  | 0.034 |  | Nc1ccc(Cl)cc1-c1nnc[nH]1 | Non-Toxic |
| 0.22 |  |  |  | Nc1ccc(Cl)cc1-c1nnn[nH]1 | Non-Toxic |
|  |  |  |  | c1ccc(-c2cnn[nH]2)cc1 | Non-Toxic |
| 2.1 |  |  | inactive | Oc1ccc(Cl)cc1-n1ccnc1 | Non-Toxic |
|  |  |  |  | Oc1ccccc1-c1c[nH]cn1 | Non-Toxic |
|  |  |  |  | c1ccc(-n2ccnc2)cc1 | Non-Toxic |
| 41 |  |  |  | Clc1cccc(-n2ccnc2)c1 | Non-Toxic |
| 700 |  |  |  | Oc1ccccc1-c1nnn[nH]1 | Non-Toxic |
| 2.6 |  |  |  | Clc1cccc(-c2cnc[nH]2)c1 | Non-Toxic |
| 0.02 |  |  |  | Nc1ccc(Br)cc1-c1nc[nH]n1 |  |
| 5.8 |  |  |  | Nc1ccccc1-c1nnn[nH]1 | Non-Toxic |
| 38 |  |  |  | Cn1cncc1-c1ccccc1O | Non-Toxic |
